Test results published in ChEMBL document CHEMBL1671644, “Inhibition of human immunodeficiency virus type 1 infection by the candidate microbicide dapivirine, a nonnucleoside reverse transcriptase inhibitor” (Antimicrob Agents Chemother, 2009).

Legend:
[1] = system: Human immunodeficiency virus 1; test: Antiviral activity against HIV-1 subtype CRF02_AG V022808 infected in human MT4 cells assessed as inhibition of viral replication relative to HIV-1 3B; format: functional
How it was run: (§1)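 MT-4 cells (3 x 10^4/well) infected with site-directed mutants or recombinant clinical isolates (200 TCID50/well) with drug, cultured 3 to 5 days. Viability read by MTT colorimetric antivirogram assay. IC50 by nonlinear regression; fold change = IC50 for the test isolate / IC50 for wild-type HIV-1 IIIB tested in parallel (mean or median).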

[2] = system: Human immunodeficiency virus 1; test: Antiviral activity against HIV-1 subtype CRF02_AG V022825 infected in human MT4 cells assessed as inhibition of viral replication relative to HIV-1 3B; format: functional; how it was run: as §1
[3] = system: Human immunodeficiency virus 1; test: Antiviral activity against HIV-1 subtype CRF02_AG V022826 infected in human MT4 cells assessed as inhibition of viral replication relative to HIV-1 3B; format: functional; how it was run: as §1
[4] = system: Human immunodeficiency virus 1; test: Antiviral activity against HIV-1 subtype CRF02_AG V022830 infected in human MT4 cells assessed as inhibition of viral replication relative to HIV-1 3B; format: functional; how it was run: as §1
[5] = system: Human immunodeficiency virus 1; test: Antiviral activity against HIV-1 subtype CRF01_AE V022820 infected in human MT4 cells assessed as inhibition of viral replication relative to HIV-1 3B; format: functional; how it was run: as §1
[6] = system: Human immunodeficiency virus 1; test: Antiviral activity against HIV-1 subtype CRF01_AE V022821 infected in human MT4 cells assessed as inhibition of viral replication relative to HIV-1 3B; format: functional
How it was run: (§2)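 Recombinant clinical HIV-1 isolates (200 TCID50/well) were tested in MT-4 cells (3 x 10^4/well) over 3–5 days, with an MTT viability read-out. IC50 was fitted by nonlinear regression. Fold change is the isolate IC50 divided by the HIV-1IIIB IC50, tested in parallel.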

[7] = system: Human immunodeficiency virus 1; test: Antiviral activity against HIV-1 subtype CRF01_AE V022822 infected in human MT4 cells assessed as inhibition of viral replication relative to HIV-1 3B; format: functional; how it was run: as §1
[8] = system: Human immunodeficiency virus 1; test: Antiviral activity against HIV-1 subtype CRF01_AE V029521 infected in human MT4 cells assessed as inhibition of viral replication relative to HIV-1 3B; format: functional; how it was run: as §2
[9] = system: Human immunodeficiency virus 1; test: Antiviral activity against HIV-1 subtype CRF01_AE V029525 infected in human MT4 cells assessed as inhibition of viral replication relative to HIV-1 3B; format: functional; how it was run: as §2
[10] = system: Human immunodeficiency virus 1; test: Antiviral activity against HIV-1 subtype B V022807 infected in human MT4 cells assessed as inhibition of viral replication relative to HIV-1 3B; format: functional; how it was run: as §2
[11] = system: Human immunodeficiency virus 1; test: Antiviral activity against HIV-1 subtype B V022809 infected in human MT4 cells assessed as inhibition of viral replication relative to HIV-1 3B; format: functional; how it was run: as §1
[12] = system: Human immunodeficiency virus 1; test: Antiviral activity against HIV-1 subtype B V022810 harboring NNRTI A98S andK101R mutant infected in human MT4 cells assessed as inhibition of viral replication relative to HIV-1 3B; format: functional; how it was run: as §1
[13] = system: Human immunodeficiency virus 1; test: Antiviral activity against HIV-1 subtype B V022811 infected in human MT4 cells assessed as inhibition of viral replication relative to HIV-1 3B; format: functional; how it was run: as §2
[14] = system: Human immunodeficiency virus 1; test: Antiviral activity against HIV-1 subtype B V022812 harboring NNRTI V179I mutant infected in human MT4 cells assessed as inhibition of viral replication relative to HIV-1 3B; format: functional; how it was run: as §1
[15] = system: Human immunodeficiency virus 1; test: Antiviral activity against HIV-1 subtype B V022813 infected in human MT4 cells assessed as inhibition of viral replication relative to HIV-1 3B; format: functional; how it was run: as §1
[16] = system: Human immunodeficiency virus 1; test: Antiviral activity against HIV-1 subtype B V022814 infected in human MT4 cells assessed as inhibition of viral replication relative to HIV-1 3B; format: functional; how it was run: as §1
[17] = system: Human immunodeficiency virus 1; test: Antiviral activity against HIV-1 subtype B V022815 infected in human MT4 cells assessed as inhibition of viral replication relative to HIV-1 3B; format: functional; how it was run: as §2
[18] = system: Human immunodeficiency virus 1; test: Antiviral activity against HIV-1 subtype C V022816 infected in human MT4 cells assessed as inhibition of viral replication relative to HIV-1 3B; format: functional; how it was run: as §2
[19] = system: Human immunodeficiency virus 1; test: Antiviral activity against HIV-1 subtype C V022829 infected in human MT4 cells assessed as inhibition of viral replication relative to HIV-1 3B; format: functional; how it was run: as §1
[20] = system: Human immunodeficiency virus 1; test: Antiviral activity against HIV-1 subtype C V022831 infected in human MT4 cells assessed as inhibition of viral replication relative to HIV-1 3B; format: functional; how it was run: as §1
[21] = system: Human immunodeficiency virus 1; test: Antiviral activity against HIV-1 subtype D V022832 infected in human MT4 cells assessed as inhibition of viral replication relative to HIV-1 3B; format: functional; how it was run: as §1
[22] = system: Human immunodeficiency virus 1; test: Antiviral activity against HIV-1 subtype D V022818 infected in human MT4 cells assessed as inhibition of viral replication relative to HIV-1 3B; format: functional; how it was run: as §1
[23] = system: Human immunodeficiency virus 1; test: Antiviral activity against HIV-1 subtype D V022819 infected in human MT4 cells assessed as inhibition of viral replication relative to HIV-1 3B; format: functional; how it was run: as §1
[24] = system: Human immunodeficiency virus 1; test: Antiviral activity against HIV-1 subtype CRF05_DF V022823 infected in human MT4 cells assessed as inhibition of viral replication relative to HIV-1 3B; format: functional; how it was run: as §1
[25] = system: Human immunodeficiency virus 1; test: Antiviral activity against HIV-1 subtype CRF05_DF V022824 harboring NNRTI V106I mutant infected in human MT4 cells assessed as inhibition of viral replication relative to HIV-1 3B; format: functional; how it was run: as §1
[26] = system: Human immunodeficiency virus 1; test: Antiviral activity against HIV-1 subtype CRF05_DF V022833 harboring NNRTI V179I mutant infected in human MT4 cells assessed as inhibition of viral replication relative to HIV-1 3B; format: functional; how it was run: as §1
[27] = system: Human immunodeficiency virus 1; test: Antiviral activity against HIV-1 subtype F V029522 infected in human MT4 cells assessed as inhibition of viral replication relative to HIV-1 3B; format: functional; how it was run: as §1
[28] = system: Human immunodeficiency virus 1; test: Antiviral activity against HIV-1 subtype H V022827 harboring NNRTI V179I mutant infected in human MT4 cells assessed as inhibition of viral replication relative to HIV-1 3B; format: functional; how it was run: as §1
[29] = system: Human immunodeficiency virus 1; test: Antiviral activity against HIV-1 subtype H V022828 harboring NNRTI K101Q and V179I mutant infected in human MT4 cells assessed as inhibition of viral replication relative to HIV-1 3B; format: functional; how it was run: as §1
[30] = system: Human immunodeficiency virus 1; test: Antiviral activity against HIV-1 subtype H V029523 harboring NNRTI K101Q and V179I mutant infected in human MT4 cells assessed as inhibition of viral replication relative to HIV-1 3B; format: functional; how it was run: as §1
[31] = system: Human immunodeficiency virus 1; test: Antiviral activity against HIV-1 subtype O V029524 harboring NNRTI A98G, V179E and Y181C mutant infected in human MT4 cells assessed as inhibition of viral replication relative to HIV-1 3B; format: functional; how it was run: as §1
[32] = system: Human immunodeficiency virus 1; test: Antiviral activity against HIV-1 SM002 harboring NNTRI 181C mutant infected in human MT4 cells assessed as inhibition of viral replication relative to HIV-1 3B; format: functional; how it was run: as §1
[33] = system: Human immunodeficiency virus 1; test: Antiviral activity against HIV-1 SM007 harboring NNTRI 103N mutant infected in human MT4 cells assessed as inhibition of viral replication relative to HIV-1 3B; format: functional; how it was run: as §1
[34] = system: Human immunodeficiency virus 1; test: Antiviral activity against HIV-1 SM012 harboring NNTRI 108I mutant infected in human MT4 cells assessed as inhibition of viral replication relative to HIV-1 3B; format: functional; how it was run: as §1
[35] = system: Human immunodeficiency virus 1; test: Antiviral activity against HIV-1 SM024 harboring NNTRI 190A mutant infected in human MT4 cells assessed as inhibition of viral replication relative to HIV-1 3B; format: functional; how it was run: as §1
[36] = system: Human immunodeficiency virus 1; test: Antiviral activity against HIV-1 SM026 harboring NNTRI 103N and 181C mutant infected in human MT4 cells assessed as inhibition of viral replication relative to HIV-1 3B; format: functional; how it was run: as §1
[37] = system: Human immunodeficiency virus 1; test: Antiviral activity against HIV-1 SM030 harboring NNTRI 100I mutant infected in human MT4 cells assessed as inhibition of viral replication relative to HIV-1 3B; format: functional; how it was run: as §1
[38] = system: Human immunodeficiency virus 1; test: Antiviral activity against HIV-1 SM034 harboring NNTRI 188L mutant infected in human MT4 cells assessed as inhibition of viral replication relative to HIV-1 3B; format: functional; how it was run: as §1
[39] = system: Human immunodeficiency virus 1; test: Antiviral activity against HIV-1 SM051 harboring NNTRI 100I and 103N mutant infected in human MT4 cells assessed as inhibition of viral replication relative to HIV-1 3B; format: functional; how it was run: as §1
[40] = system: Human immunodeficiency virus 1; test: Antiviral activity against HIV-1 SM052 harboring NNTRI 101E and 103N mutant infected in human MT4 cells assessed as inhibition of viral replication relative to HIV-1 3B; format: functional; how it was run: as §1
[41] = system: Human immunodeficiency virus 1; test: Antiviral activity against HIV-1 SM058 harboring NNTRI 227L and 106A mutant infected in human MT4 cells assessed as inhibition of viral replication relative to HIV-1 3B; format: functional; how it was run: as §1
[42] = Toxicity against human cervical tissue explants after 2 hrs by MTT assay
How it was run: (§3)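 Ectocervical tissue explants, uninfected, exposed to drug for 2 or 24 h at 37°C. Viability by MTT dye reduction per milligram tissue, read right after exposure or after overnight culture following the 2-h exposure, as percent of unexposed controls. Four donors, each condition in triplicate; CC50 by nonlinear regression.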

[43] = Toxicity against human cervical tissue explants after 24 hrs by MTT assay; how it was run: as §3

SMILES: Cc1ccnc2c1NC(=O)c1cccnc1N2C1CC1 [NEVIRAPINE]
- Ratio IC50 [1]: 0.8
- Ratio IC50 [2]: 0.7
- Ratio IC50 [3]: 0.4
- Ratio IC50 [4]: 1.3
- Ratio IC50 [5]: 1.3
- Ratio IC50 [6]: 1.2
- Ratio IC50 [7]: 0.8
- Ratio IC50 [8]: 1.4
- Ratio IC50 [9]: 7
- Ratio IC50 [10]: 3.4
- Ratio IC50 [11]: 5
- Ratio IC50 [12]: 1.7
- Ratio IC50 [13]: 3.4
- Ratio IC50 [14]: 0.8
- Ratio IC50 [15]: 1
- Ratio IC50 [16]: 2.4
- Ratio IC50 [17]: 1
- Ratio IC50 [18]: 3.8
- Ratio IC50 [19]: 0.6
- Ratio IC50 [20]: 0.9
- Ratio IC50 [21]: 0.9
- Ratio IC50 [22]: 0.5
- Ratio IC50 [23]: 1
- Ratio IC50 [24]: 0.9
- Ratio IC50 [25]: 3.1
- Ratio IC50 [26]: 1.7
- Ratio IC50 [27]: 2.1
- Ratio IC50 [28]: 0.4
- Ratio IC50 [29]: 1.1
- Ratio IC50 [30]: 1.4
- Ratio IC50 [31]: 89
- Ratio IC50 [32]: 222
- Ratio IC50 [33]: 22
- Ratio IC50 [34]: 1
- Ratio IC50 [35]: 96
- Ratio IC50 [36]: 222
- Ratio IC50 [37]: 5
- Ratio IC50 [38]: 222
- Ratio IC50 [39]: 22
- Ratio IC50 [40]: 22
- Ratio IC50 [41]: 22

SMILES: CCCCCCCCCc1ccc(OCCOCCOCCOCCOCCOCCOCCOCCOCCO)cc1 [NONOXYNOL 9]
- CC50 [42]: 0.07%
- CC50 [43]: 0.003%
